High-throughput results (PubChem)
Shown are actives, neighbours in structure and some others; about 3.8% of the full set was active somewhere.
GPR7 antagonist: blocks human GPR7 receptor signaling; P48145; GPR7-expressing cells, fluorescence antagonist assay; inhibition, % at 4.4 µM; 1.1% of 290,000 active; AID 1861; in the data active = inhibition above about 16%, passing the limit was not always enough;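 also: cells stimulated with the agonist NPW; 0% = agonist with vehicle and 100% = vehicle without agonist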
Target sequence (P48145 whole entry, looked up): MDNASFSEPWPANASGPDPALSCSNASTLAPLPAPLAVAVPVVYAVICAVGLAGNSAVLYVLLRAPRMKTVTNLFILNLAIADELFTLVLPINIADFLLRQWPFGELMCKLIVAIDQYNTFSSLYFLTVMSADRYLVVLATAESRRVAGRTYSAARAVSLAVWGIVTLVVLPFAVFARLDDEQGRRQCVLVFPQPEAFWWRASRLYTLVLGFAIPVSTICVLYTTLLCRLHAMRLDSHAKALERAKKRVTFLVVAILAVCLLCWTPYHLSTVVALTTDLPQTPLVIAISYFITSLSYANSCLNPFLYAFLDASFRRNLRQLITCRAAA
OX1R antag-1: antagonists of human orexin 1 receptor (OX1R); O43613; OX1R-expressing cells, FRET antagonist read-out; inhibition, % at 6.6 µM; 1.8% of 330,000 active; AID 485270; in the data active = inhibition mostly above about 38%, no sharp cut-off; inactive = mostly below about 40%;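 also: 0% = agonist challenge alone and 100% = reference antagonist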
OX1R antag-2: antagonists of human orexin 1 receptor. CHO/OX1R cells, Fluo-8 calcium fluorescence, orexin A. AID 434989. inhibition, % at 5 µM. 0.43% of 330,000 active;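 active = inhibition above its plate's threshold, mean inhibition of all tested compounds on the plate plus 3 SD, cut at about 37% in these data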;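 also: 0% = orexin A challenge wells and 100% = SB-334867-A antagonist wells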
MPTP block: blocks calcium-induced mitochondrial swelling; isolated mouse mitochondria, Ca2+ swelling absorbance, 30 min; inhibition, % at 10 µM; 1.4% of 360,000 active;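 active = inhibition of 50% or more, scaled per plate between neutral and stimulator controls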;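 also: 0% = DMSO wells given calcium and 100% = 1 mM EGTA wells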
CHO parental Ca: counter-screen for OX1R antagonists: effect in parental CHO cells; 0.63% of 330,000 active; AID 463079; inhibition, % at 5.6 µM; parental CHO-K1, ATP-induced calcium, Fluo-8 fluorescence;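 active = inhibition above that plate's mean sample inhibition plus 3 SD, cut at about 26% in these data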;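 also: 0% = ATP-challenged DMSO wells and 100% = DMSO wells without ATP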
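Measured by: calcium-sensitive Fluo-8 fluorescence / Test system: CHO parental line / Controls: ATP-challenged DMSO wells low, unchallenged DMSO wells high / Measure: % inhibition / Compound: single nominal dose of 5.6 µM per compound / Replicates: single well per compound, no replicates / Reagent: ATP as calcium-mobilizing challenge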
OX1R HTRF confirm: OX1R (human) antagonism, HTRF confirmed; shares compounds with OX1R antag-1; 49% of 1,800 active; OX1R-expressing cells, HTRF antagonist assay; AID 492964; inhibition, % at 6.6 µM; in the data active = inhibition above about 55%;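 also: CHO cells expressing OX1R stimulated with orexin A at about EC80; 0% = agonist challenge alone and 100% = reference antagonist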
CHO-K1 HTRF: counter-screen for OX1R antagonists: effect in parental CHO-K1 cells; shares compounds with OX1R antag-1; HTRF counterscreen; inhibition, % at 6.6 µM; 48% of 1,800 active; in the data active = inhibition above about 17%;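 also: 0% = agonist challenge with vehicle and 100% = vehicle alone without agonist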
* hit, by the source's call; · = not tested or not shown.

SMILES	GPR7 antagonist	OX1R antag-1	OX1R antag-2	MPTP block	CHO parental Ca	OX1R HTRF confirm	CHO-K1 HTRF
O=C(COc1ccc(Br)cc1CNC1CCCC1)Nc1ccccc1	11	14	-11	3	-6	·	·
Cc1cc(C(=O)CSc2nnc(N)s2)c(C)n1Cc1cccs1	-6	25	-12	14	-7	·	·
O=C1CCCC(O)=C1N=Nc1ccc2c(c1)OCO2	-12	81*	-5	2	-8	50	58*
Cc1c(NC(=O)C(C)OC(=O)c2ccc([N+](=O)[O-])s2)c(=O)n(-c2ccccc2)n1C (configuration not stated)	-9	118*	-11	1	3	71*	81*
Clc1ccccc1Nc1nc(-c2ccncc2)nc2ccccc12	-18	0	-25	-1	-31	·	·
O=C(O)CCCCCNS(=O)(=O)c1cccc2c1C(=O)c1ccccc1C2=O	0	138*	-5	-1	-7	55*	86*
COc1ccc(-n2nc([N+](=O)[O-])c(=NC3CCN(Cc4ccccc4)CC3)n2O)cc1	-7	79*	-37	0	-20	61*	55*
CCC1CCCCN1CCCNC(=O)CS(=O)(=O)Cc1nc(-c2cccc(OC)c2)oc1C (configuration not stated)	-10	23	-24	-1	-20	·	·
CC1(C)CC(=O)C(C=NCC(N)=O)=C(O)C1	-8	4	-6	0	-10	·	·
NC(=O)c1cc2cc([N+](=O)[O-])ccc2oc1=O	2	36	1	1	-2	·	·
CCOc1ccc(Br)cc1C1=NN(C(C)=O)C(c2ccc([N+](=O)[O-])s2)O1 (configuration not stated)	-13	·	·	1	·	·	·
Cc1cc(OCC(=O)NCCc2c[nH]c3ccccc23)c2c(C)c(C)c(=O)oc2c1	0	86*	-32	0	-8	33	5
CC(=O)NCCNC(=O)c1ccc2c(c1)S(=O)(=O)c1ccccc1C2=O	-18	86*	-32	0	-11	54	85*
O=C(c1ccc([N+](=O)[O-])cc1[N+](=O)[O-])n1cnc2ccccc21	3	108*	-5	0	-20	44	68*
O=C(Nc1ccc2nc3ccccc3nc2c1)c1ccccc1	-4	86*	27	2	-10	93*	10
CCC(=O)OCCNc1cc(SCCC(=O)OC)c2nonc2c1[N+](=O)[O-]	-4	84*	-20	0	-2	59*	78*
CCOC(=O)c1cnc(SCC(=O)Nc2ccc(NC(C)=O)c(OC)c2)nc1N	-6	1	-10	-1	-9	·	·
COCCNC(=O)C(c1ccc(Cl)cc1)N(Cc1ccco1)C(=O)CCC(=O)Nc1ccccn1 (configuration not stated)	-3	82*	9	-3	-16	58*	3
O=C(C(Cc1ccccc1)n1cccc1)N1CCCCC1 (configuration not stated)	-3	16	-7	0	-11	·	·
CC(C)CCOc1ccc(CO[C@@H]2[C@H]3OC(C)(C)O[C@H]3O[C@@H]2C(O)CO)cc1 (some centres not stated)	6	0	-5	1	-5	·	·
C/C=N/NC(=O)c1cc(Br)ccc1O	-8	77*	-2	1	-2	21	3
CCc1cc(-c2nnn(CCC3COCCO3)c2CC)cc(CC)c1-c1cn(CCc2c[nH]c3ccccc23)nn1 (configuration not stated)	·	·	·	-3	·	·	·
Cc1c(C(=O)N/N=C/c2ccncc2)no[n+]1[O-]	1	11	-5	0	6	·	·
CNC(=O)c1c(NC(=O)c2ccco2)sc2c1CCC2	-24	78*	-14	0	7	45	1
O=C(Nc1ccc2c(c1)OCO2)c1ccc2c(c1)OCO2	-6	9	-10	-1	-7	·	·
SMILES	GPR7 antagonist	OX1R antag-1	OX1R antag-2	MPTP block	CHO parental Ca	OX1R HTRF confirm	CHO-K1 HTRF
COc1cc(/C=C2\OC(=O)c3c(OC)cccc32)ccc1O	-2	79*	-14	-1	0	58*	13
COc1ccc(C(=O)NCC2CCCCC2)cc1S(=O)(=O)N1CCOCC1	·	5	-1	0	-3	·	·
CC(=O)NC(CC(=O)NC1CCCCCC1)c1ccccc1 (configuration not stated)	-16	12	-16	0	-4	·	·
O=C(CNC(=O)c1cccs1)Nc1ncccc1O	·	9	-10	-1	0	·	·
CC1(C)Cc2cccc(OCC(=O)Nc3cccnc3Cl)c2O1	-6	21	-22	-2	-1	·	·
CNC(=O)COC(=O)c1ccc([N+](=O)[O-])cc1Cl	-2	120*	-10	-1	-13	46	74*
CCC(=O)N1CCN(c2ccc(NC(=O)c3cc4ccccc4o3)cc2Cl)CC1	-15	81*	11	-1	18	34	7
O=C(CN1CCN(c2cccc(Cl)c2)CC1)NCc1ccccc1	-3	5	-29	0	-17	·	·
Cc1ccc(CN2CC(C(=O)Nc3ccc(F)c([N+](=O)[O-])c3)CC2=O)cc1 (configuration not stated)	19	20	-25	-2	-11	·	·
S=c1[nH]nc(Cc2sc(-c3ccccc3)nc2-c2ccccc2)o1	13	78*	-5	0	-8	50	22*
O=C(NNc1c2ccccc2nc2ccccc12)c1ccccc1Cl	-7	83*	-14	0	1	50	-1
COc1ccc(CNc2nc(SCC(=O)NCc3ccco3)nc3ccccc23)cc1	-1	79*	7	1	-2	24	1
O=C(Nc1ccc(F)cc1F)C1CCCN1S(=O)(=O)c1cccc2nsnc12 (configuration not stated)	-12	77*	4	-1	-7	59*	27*
CSc1ccccc1OCc1cc(C(=O)NCCN2CCCc3ccccc32)no1	0	9	-15	0	-22	·	·
CC(C)Cc1cc(C(=O)Nc2cccnc2)no1	18	8	-8	0	-4	·	·
COC(=O)c1cc(=O)c2c(C)nc(C(Cl)(Cl)Cl)nc2[nH]1	-6	79*	-7	0	-8	46	15
Cc1c(C(=O)O)sc2nc(-c3cccs3)cc(C(F)(F)F)c12	-1	78*	-20	1	-10	31	30*
COc1c(C)cccc1C(=O)NC(=S)Nc1ccccc1N1CCCC1	-33	35	-58	0	-38	·	·
CSCCC(c1nc2ccccc2[nH]1)n1c(/C=C/c2ccc(F)c(F)c2)nc2ccccc21 (configuration not stated)	·	·	·	3	·	·	·
O=c1cc(/C=C/c2c(F)cccc2Cl)[nH]c2ccccc12	-2	90*	23	4	-8	90*	2
COCCNC(=O)c1ccc2c(c1)S(=O)(=O)c1ccccc1C2=O	·	86*	-5	-2	0	54	84*
O=C1NC(C(=O)O)=CC(c2ccc([N+](=O)[O-])cc2)N1 (configuration not stated)	-9	104*	4	0	-2	48	78*
